Measured values taken from the EternaBench riboswitch data.

Tested on: MS2 coat protein
Test: apparent Kd, MS2 coat protein; higher = weaker binding; RNA-MaP array; FMN 200 µM where present
In short: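 Two titrations, one without ligand and one with constant ligand, were run with SNAP-549-labelled MS2 coat protein from 0.7 or 1.5 nM, doubling to 3 µM. The targets were designs transcribed by stalled E. coli RNA polymerase on Illumina sequencing-chip clusters, in 100 mM Tris-HCl pH 7.5, 80 mM KCl, 4 mM MgCl2, BSA, DTT, yeast tRNA and Tween-20. The apparent Kd is the median of filtered per-cluster binding-curve fits, with green signal normalised to red-channel RNA signal and control-cluster median Fmax.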

[1] = designed as: ON switch for flavin mononucleotide, no ligand
[2] = ligand present: flavin mononucleotide, designed as: ON switch for flavin mononucleotide
[3] = designed as: OFF switch for flavin mononucleotide, no ligand
[4] = ligand present: flavin mononucleotide, designed as: OFF switch for flavin mononucleotide

Row | Sequence | apparent Kd [1] [nM] | apparent Kd [2] [nM] | apparent Kd [3] [nM] | apparent Kd [4] [nM]
1 | GCCAACGCAUGAGGAUAUGCUCCCGUUUCGGGAGCAGAAGGCAUGUCAUAAGACAUGAGGAUCACCCAUGUAGUCAAGAUGGCA | 291 | 16.7 |  | 
2 | UUUUAGGAAGGAUAUACAUUUUUUUUAUUAUCCUCAUUAUUACAUGAGGAUCACCCAUGUAGAAGGUCCAUUUU |  |  | 172 | 137
3 | GGGUAGUGAGGAUAUCGUUGUUAGGAGGAGUAGGUAGGAGGCGAGAAGGCACAUGAGGAUCACCCAUGUAUGAG |  |  | 29.2 | 30.4
4 | ACAAAGUGAGGAUAUGCUAUUAUACAUUAUUGUUAUUAUUUGCAGAAGGCACAUGAGGAUCACCCAUGUAAGAA |  |  | 29.8 | 22.6
5 | CCAUGUUAGCAGGAUAUGCUAUUAAUCUUUUAUGCAGAAGGGCUUACAUGAGGAUCACCCAUGUAUUAAGUCAA |  |  | 14.1 | 47.8
6 | GCCUCAGAAUUAAUUGUGAGAAGCAGAAGGCUAUAUCUUAUGUUAGACAUGAGGAUCACCCAUGUAGAGGAUAUGCUGUUACAG |  |  | 7.84 | 12
7 | ACGCCCUGAGGAUAUCUUAUCCCGUACAUGAGGAUCACCCAUGUUUUCCUCCGGGCUCCGAGAGAAGGCAGGCCCA |  |  | 42.2 | 75.9
8 | GAUCGUUCUGUUAGGAUAUGCUUUGGGCUUCCGCAGUAGAAGGAACAUGAGGAUCACCCAUGUCCGAUGCCGUC |  |  | 25.6 | 28.1
9 | GGUACUCAAAGAGUACUUGGUCGAACAUGAGGAUCACCCAUGUAGGAUAUGCGAAGCAAGAAGUAGCAGAAGGACAUGUGCAGC |  |  | 14.8 | 43.7
10 | GCCAUCGCAUGAGGAUAUGCUCCCGUUUCGGGAGCAGAAGGCAUGCCAUAAGACAUGAGGAUCACCCAUGUAGUUAAGAUGGCA | 5.71 | 5.75 |  | 
11 | AAUUAGGUCACAGGAUAUACAACUUCCAUUGCUGUAGAAGGGUGUCACAUACUUAGCUGACAUGAGGAUCACCCAUGUAUCCAC | 243 | 95.2 |  | 
12 | CGUCCGUGGGUAGUGAUCGUACAUGAGGAUCACCCAUGUGAGAAGGAUAUGCAUGCACAUGGACAGCAGAAGGUCUCAUAACAA |  |  | 69.4 | 353
13 | AAGAAGUCAGGAUAUCCUGCUCGUCACUUGCGUGAUGAGUAGGAGAAGGGACAUGAGGAUCACCCAUGUAAAGA |  |  | 54.3 | 51.5
14 | GGCGAGUGAGGAUAUCUGAUGUCUAACUUCGGUUAGACAUCAGAGAAGGCACAUGAGGAUCACCCAUGUCCGCC |  |  | 19.3 | 17.1
15 | AAUCCACAUGAGGAUCACCCAUGUCAGGAUAUGGUGACGCGGGUUUCGGUGCGUGUUGCCAGAAGGGACGGCUG |  |  | 27 | 46.7
16 | AGUCGGAGCAGAGGAUAUUACAUGAGGAUCACCCAUGUAGGUACCAAUAGCUGGAAACAGCAAUGUAAGAAGGCUGCUCCGACA |  |  | 259 | 281
17 | GUGAAGUGAGGAUAUACGAGAGAGGCUGAACCGGACGAGAAGUAGAAGGCACAUGAGGAUCACCCAUGUAAGGA |  |  | 33 | 32.1
18 | AAAUCUGCUGAGGAUAUGAUGACUGAGAGGUCAUCAGAAGGCGGUACAUGAGGAUCACCCAUGUCUAUGGGCAA |  |  | 310 | 659
19 | AGUCGGAGCAGAGGAUAUACAUGAGGAUCACCCAUGUAAAUGGAAGAAGCCUGGAAACAGGCAAUGUAGAAGGCUGCUCCGACA |  |  | 132 | 708

Row | Sequence | apparent Kd [1] [nM] | apparent Kd [2] [nM] | apparent Kd [3] [nM] | apparent Kd [4] [nM]
20 | ACAGCGGCAGGAUAUGCAUGCUCCGACUUAUGCCGACAAAGACAUGAGGAUCACCCAUGUAGAAGGGCCAGCGG |  |  | 23.1 | 22.8
21 | ACUGGUCGAGGAUAUACAAUCGUGCUUCGGCACGUAAGAUCACAUGAGGAUCACCCAUGUAGAAGGCGACCAGU |  |  | 60.3 | 743
22 | UAUAUAUAGUAAGGAUAUGUAUAUAUUAUAUAAACAGAAGGUACUGACAUGAGGAUCACCCAUGUUUUAGUGUGGGCAUGUAGA |  |  | 67.8 | 98.9
23 | GAUAGAGAGCAGGAUAUCUUGGAUAAGUAUUGUAGAGAAGGGCUCACAUGAGGAUCACCCAUGUGGUCCUAGAU |  |  | 14.2 | 34.2
24 | GUCGGAAACGACAAAGUAGCAUAGGAGGAUAUUCAUUAAAACAUGAGGAUCACCCAUGUAAAUUGGGAGAAGGCCUAUGCUACA | 17.8 | 5.26 |  | 
25 | GCUGCAUAGGCAGGAUAUGCAAUAAUUUGAAUAAAAUAUAACAAAUUAACAUGAGGAUCACCCAUGUAGAAGGGCCUGUGCAGU |  |  | 17.5 | 19.4
26 | CUCAAACAUGAGGAUCACCCAUGUGUUGUCAUGGGAGGAUAUCUAAGUUCGUUGUAUUCGGGAGAAGGCCUAUGUC | 258 | 55.1 |  | 
27 | GGAGCACGCACAGGAUAUCCGGCGGCGCUCGUCGGAGAAGGGUGACAUGAGGAUCACCCAUGUACGUGCAACUCGGUUUGAGAG | 105 | 49.2 |  | 
28 | GGUCCAUUAUGAGGAUAUGGCACCUUAUUGGUGCCAGAAGGCAUGUCUAUAGACAUGAGGAUCACCCAUGUAAUAAAUUGGACC | 494 | 50.5 |  | 
29 | UGUGCGUAUGUGAGGAUAUGCUGGUCCUUGGCUCGGCAGAAGGCACAUGAGGAUCACCCAUGUGGUGUCGUACA |  |  | 227 | 37.5
30 | CAGCCCUGAGGAUAUCCACCCUCGUACAUGAGGAUCACCCAUGUUUCCCUCUGGGCUUUCGGAGAAGGCAGGUAUC |  |  | 78.6 | 77.3
31 | CGAUCGUGUAGAGGAUAUGUUAUACAUGAGGAUCACCCAUGUGAGGUGGAAAUAUUUAAUUACAUACAGAAGGCUACACGAUCG |  |  | 269 | 227
32 | GGAAAACAUGAGGAUCACCCAUGUGAGGAUAUCGAUGUCCAGAGGGAGGUGCGGGACUCGAGAAGGCACUUGGA |  |  | 34.2 | 82.8
33 | CCUGCACAUGAGGAUCACCCAUGUUAGGAUAUAUUUGACCGUGGAAUUACCAUUGGAAGUAGAAGGAACAUGUA |  |  | 16.1 | 18
34 | AACGCCAGUGAGAAGGCAUGUUCACAUGAGGAUCACCCAUGUAUACUCAUGAGGAUAUCAAAUGCGGACCAAAAUAAAAUAAGA | 464 | 26.6 |  | 
35 | AAUAAACUCACAGGAUAUAGCAGAGGUCGCGUGAACUUACAGACGACUAUGCUAGAAGGGUGACCACAUGAGGAUCACCCAUGU | 869 | 149 |  | 
36 | AAAUGCUGAGGAUAUACAUGAGGAUCACCCAUGUACUAAACUCGCAAGGGCAUCCGGUGUAGAAGGCAGCCUCA |  |  | 17.3 | 39.7
37 | UUUCCGCGAGGAUAUGCGGGCUGUGCUUUUCAUUUCUUACAACAUGAGGAUCACCCAUGUAGAAGGUGCUUCUU |  |  | 213 | 189
38 | AGGAGGUCAGGAUAUGCAUGGCGGGACUUGCGUCGUGGCGUGCAGAAGGGACAUGAGGAUCACCCAUGUGGAGG |  |  | 125 | 181

Row | Sequence | apparent Kd [1] [nM] | apparent Kd [2] [nM] | apparent Kd [3] [nM] | apparent Kd [4] [nM]
39 | GGUACCUUCACAGGAUAUGCUAUGCUUUGCGUAGCAGAAGGGUGAUACAUGAGGAUCACCCAUGUGGUGCCAGGGCGUGAGCCC | 283 | 278 |  | 
40 | AACAGUACAGGAUAUACAUGAGGAUCACCCAUGUGAGAAUUAAGUGGAAAACCACAAAGUAGAAGGGUACUGGA |  |  | 29.8 | 269
41 | CGUGACUCAGGAUAUCUAUAAUAUCACAUGAGGAUCACCCAUGUCCAGCAAUAGCUGGAGGGAGAAGGGAGUCACG |  |  | 140 | 54.9
42 | GCAUGUAAGCAGAAGGGCAGACAUUUUGAUGCUGCAGGAUAUGCAGAAUCAUAUCCACAUGAUAACAUGAGGAUCACCCAUGUA |  |  | 19.9 | 24.3
43 | AUUAAUUAAUUAAUACAUGAGGAUCACCCAUGUAAUAAGAUCUAGGAUAUCAGCUCGAAUAGAGCUGAGAAGGAGAUCACAUGU | 43.4 | 35.3 |  | 
44 | CGUGCGUAUGUGAGGAUAUGCUGGUCCUUGGAUCAGCAGAAGGCACAUGAGGAUCACCCAUGUGGUGUCGUACU |  |  | 297 | 19.2
45 | CCCGCGAUGUCAGGAUAUAGUCGGAGGUGCAGACUAGAAGGGACAUGAGGAUCACCCAUGUGCGUGAACAUUUGAAACCCGGGU |  |  | 40.4 | 153
46 | GCAGCAAUUUAAAACAUGAGGAUCACCCAUGUCGAGAGAUAUGAGGAUAUGCAUCGGAUGAAGAUGCAGAAGGCAUUGUGCUGC | 24.8 | 7.68 |  | 
47 | UUAAUUAAUUAAUUCCAGUUUACAUGAGGAUCACCCAUGUAUAAGGAUAUGCAGUGGAAUACACUGCAGAAGGUAUACAUCUGG |  |  | 18.4 | 35.8
48 | CCUUUGUCAGGAUAUCGAAAAGGGAGGCCAAAAGCCUCCGGUGAGAAGGGACAUGAGGAUCACCCAUGUGAAAA |  |  | 46.4 | 159
49 | UUGUAAUGAUUAGGAUAUUAUUAAUAGAACUUUAUGAUAUACAUGAGGAUCACCCAUGUUACUUAUAAGAAGGAAUCGUAUUAU |  |  | 21.2 | 16.8
50 | GCAUAUCAGGGAGGAUAUGACAUGAGGAUCACCCAUGUAAUUAUGGCUCUGUCAGAAGGCCCAUCAUCACUAUAGUGACGAGAA |  |  | 479 | 63.2
51 | AGGUCGAGUGUGAGGAUAUUGACCGGACGACCCAUCGAGAAGGCACAUGAGGAUCACCCAUGUGAUUCAGCUCA |  |  | 15 | 17.1
52 | UUACUCAUGUAAGGAUAUGCAGUCGUUUCGGCUGCAGAAGGUACUAUAAUACAUGAGGAUCACCCAUGUCUUUUUAAUUUUUAC | 112 | 41 |  | 
53 | CCAUGCAUAGCGAUAUGAUCGAGAGAUCAUGUCGCUAAAUUUAGAAGGACAUGAGGAUCACCCAUGUAGGAUAUGGGAGCAUGU | 222 | 49.7 |  | 
54 | UACAUGAGGAUCACCCAUGUUUUGUCGUGUAUGGUAUUUAUCUAGGAUAUCAAUGAAUUUAUUUAUGAGAAGGAGAAUAUUAAU |  |  | 40 | 37.5
55 | GUCAAGUGAGGAUAUGAUUGUACAACAGACUAACAUCUACAUCAGAAGGCACAUGAGGAUCACCCAUGUUUGUC |  |  | 17.7 | 15.8
56 | CGUACACAUGAGGAUCACCCAUGUCAGAUUUGGUCAGGAUAUGGGCGGCAUCCGCUAUUGCCAGAAGGGACUGUUG | 83.1 | 160 |  | 
